Experimental data reported in ChEMBL document CHEMBL4052634, “Covalent inhibitors of LgtC: A blueprint for the discovery of non-substrate-like inhibitors for bacterial glycosyltransferases” (Bioorg Med Chem, 2017).
Calls of active or inactive are those of the source.

Legend:
[1] = Inhibition of Neisseria meningitidis alpha-1,4-galactosyltransferase using lactose as substrate in presence of UDP-Gal measured after 20 min by malachite green dye-based assay
Summary of the method: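 Recombinant LgtC, pre-activated with DTT (10 mM, 1:1, 30 min, 30 °C). Reaction contained MnCl2 5 mM, CIP 10 U/mL, lysozyme 1 mg/mL, Triton 0.01%, 13 mM HEPES pH 7.0, lactose 2 mM, inhibitor 0.1–100 µM (10% DMSO final), UDP-Gal 28 µM. No pre-incubation; 20 min at 30 °C. Released phosphate read by malachite green at 620 nm against a UDP calibration curve. Turnover adjusted to 20–50%. IC50 from sigmoidal fit of background-corrected % activity; at least triplicate.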

[2] = Binding affinity to L-serine assessed as covalent adduct formation at 0.06 mmol by 1H NMR analysis
Summary of the method: (§1)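 Amino acid (0.06 mmol; cysteine in d6-DMSO, serine in D2O) added to inhibitor (0.06 mmol) in d6-DMSO in an NMR tube, mixed by shaking; 1H-NMR (400 MHz) recorded at 298 K at time points from 0-190 min to follow adduct formation.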

[3] = system: Neisseria meningitidis; assay: Inhibition of Neisseria meningitidis alpha-1,4-galactosyltransferase at 0.1 to 100 uM using lactose as substrate after 20 mins in presence of UDP-Gal and measured in presence of varying acceptor concentration by malachite green dye-based assay
Summary of the method: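 Activated LgtC with inhibitor (0.1-100 µM), UDP-Gal 28 µM, lactose varied 2-50 mM, MnCl2 5 mM, CIP 10 U/ml, lysozyme 1 mg/ml, 0.01% Triton in 13 mM HEPES pH 7.0, no pre-incubation; 20 min at 30 °C, donor turnover 20-50%; malachite green detection of UDP; triplicate.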

[4] = system: Neisseria meningitidis; assay: Inhibition of Neisseria meningitidis alpha-1,4-galactosyltransferase assessed as enzyme activity at 100 uM using beta-lactose as substrate preincubated for 10 mins in presence of UDP-Gal donor followed by substrate addition incubated for 20 mins measured before diafiltration by colorimetric analysis (reference value: 84%)
Summary of the method: (§2)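 DTT-activated LgtC pre-incubated with inhibitor (100 µM) or DMSO plus UDP-Gal 28 µM, 10 min at 30 °C; lactose 2 mM added, 20 min at 30 °C. Activity measured in samples taken before, and after diafiltration (10 kDa cut-off, 4 °C, two 50 min spins with one HEPES pH 7.0 wash), under standard conditions (2 mM lactose, 28 µM UDP-Gal, 20 min, 30 °C), malachite green readout.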

[5] = Binding affinity to L-cysteine assessed as covalent adduct formation at 0.06 mmol by 1H NMR analysis; conditions: TDE = time-dependent effect; summary of the method: as §1
[6] = target: T1, Galactoside alpha-(1,2)-fucosyltransferase 2 (Homo sapiens) (UniProt Q10981); assay: Inhibition of human fucosyltransferase2 at 150 uM using alpha-lactose as substrate in presence of GDP-Fuc measured after 20 mins by malachite green dye-based assay
T1 sequence (whole entry): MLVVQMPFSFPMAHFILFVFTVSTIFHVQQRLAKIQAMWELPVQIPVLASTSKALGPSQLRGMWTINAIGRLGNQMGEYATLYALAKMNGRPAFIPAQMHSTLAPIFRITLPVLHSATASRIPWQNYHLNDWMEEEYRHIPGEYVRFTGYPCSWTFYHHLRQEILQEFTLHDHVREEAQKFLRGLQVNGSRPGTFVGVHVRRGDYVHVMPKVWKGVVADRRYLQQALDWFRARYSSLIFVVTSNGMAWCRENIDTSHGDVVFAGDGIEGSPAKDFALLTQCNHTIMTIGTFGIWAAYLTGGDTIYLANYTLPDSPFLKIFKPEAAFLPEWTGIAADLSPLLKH

[7] = system: Neisseria meningitidis; assay: Inhibition of Neisseria meningitidis alpha-1,4-galactosyltransferase assessed as enzyme activity at 100 uM using beta-lactose as substrate in presence of UDP-Gal donor/lactose acceptor incubated for 20 mins measured after diafiltration by colorimetric analysis (reference value: 85 %); summary of the method: as §2
[8] = organism: Bos taurus; assay: Inhibition of bovine beta-1,4-galactosyltransferase at 100 uM using GLcNAc as substrate in presence of UDP-Gal measured after 20 mins by malachite green dye-based assay
[9] = system: Neisseria meningitidis; assay: Competitive inhibition of Neisseria meningitidis alpha-1,4-galactosyltransferase at 1 to 5 uM using lactose as substrate measured after 20 mins in presence of fixed concentration of UDP-Gal donor and varying concentration of lactose acceptor by Dixon/Cornish-Bowden plot analysis
Summary of the method: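 Acceptor kinetics using standard protocol without pre-incubation: DTT-activated LgtC, UDP-Gal fixed at 100 µM, inhibitor 1, 2, 3, 4, 5 µM, lactose 5, 15, 25 mM, with 5 mM MnCl2, CIP 10 U/ml, lysozyme 1 mg/ml, 0.01% Triton, 13 mM HEPES pH 7.0, 10% DMSO; 20 min at 30 °C, donor turnover <10%; UDP released read by malachite green.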

[10] = Binding affinity to L-lysine assessed as adduct formation at 0.06 mmol by 1H NMR analysis
Summary of the method: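 Lysine (0.06 mmol in D2O) mixed with inhibitor (0.06 mmol) in d6-DMSO in an NMR tube by shaking; 1H-NMR spectra at 400 MHz, 298 K, taken at time points over 0-190 min.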

[11] = system: Neisseria meningitidis; assay: Inhibition of Neisseria meningitidis alpha-1,4-galactosyltransferase C246S mutant expressed in Escherichia coli BL21(DE3) at 100 uM using lactose as substrate in presence of UDP-Gal measured after 20 min by malachite green dye-based assay
Summary of the method: (§3)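 Mutant LgtC (His-tag purified, Superdex 200), DTT-activated (10 mM, 1:1, 30 min, 30 °C), no pre-incubation with inhibitor. Final: 2 mM lactose, 28 µM UDP-Gal, 5 mM MnCl2, phosphatase CIP 10 U/mL, lysozyme 1 mg/mL, 0.01% Triton, 13 mM HEPES pH 7.0, 10% DMSO; 20 min, 30 °C. UDP read at 620 nm vs UDP calibration, background-corrected; triplicate.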

[12] = system: Neisseria meningitidis; assay: Inhibition of Neisseria meningitidis alpha-1,4-galactosyltransferase C246A mutant expressed in Escherichia coli BL21(DE3) at 100 uM using lactose as substrate in presence of UDP-Gal measured after 20 min by malachite green dye-based assay; summary of the method: as §3
[13] = target: Intestinal-type alkaline phosphatase (Bos taurus) (UniProt P19111); assay: Inhibition of calf intestinal alkaline […] at 0.1 to 100 uM using UDP as substrate after 20 mins by malachite green dye-based assay
[14] = system: Neisseria meningitidis; assay: Binding affinity to Neisseria meningitidis alpha-1,4-galactosyltransferase assessed as covalent adduct formation at 100 uM after 20 mins by mass spectrometric analysis
Summary of the method: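 LgtC stock without DTT activation, diluted in 13 mM HEPES pH 7.0, incubated with inhibitor (100 or 50 µM, added in DMSO; 10% final DMSO) for 20 min at 30 °C; samples injected directly for electrospray MS to detect protein-inhibitor adducts.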

[15] = system: Pasteurella multocida; assay: Inhibition of Pasteurella multocida alpha-2,3-sialyltransferase at 150 uM using beta-lactose as substrate in presence of CMP-Neu5Ac measured after 20 mins by malachite green dye-based assay
[16] = system: Neisseria meningitidis; assay: Inhibition of Neisseria meningitidis alpha-1,4-galactosyltransferase at 25 to 100 uM using lactose as substrate preincubated for 10 mins in presence of UDP-Gal followed by substrate addition measured after 20 mins
Summary of the method: (§4)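 LgtC pre-incubated 10 min at 30 °C with inhibitor (DMSO, 10% final) and UDP-Gal 28 µM in 13 mM HEPES pH 7.0 with MnCl2 5 mM, CIP 10 U/mL, lysozyme 1 mg/mL, 0.01% Triton; lactose 2 mM then added, 20 min at 30 °C; malachite green absorbance at 620 nm converted via UDP calibration; triplicate.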

[17] = system: Neisseria meningitidis; assay: Inhibition of Neisseria meningitidis alpha-1,4-galactosyltransferase at 25 to 50 uM using lactose as substrate preincubated for 10 mins in presence of UDP-Gal followed by substrate addition measured after 20 mins; summary of the method: as §4

Chain of Intestinal-type alkaline phosphatase (Bos taurus) (P19111 20-506 limits assumed): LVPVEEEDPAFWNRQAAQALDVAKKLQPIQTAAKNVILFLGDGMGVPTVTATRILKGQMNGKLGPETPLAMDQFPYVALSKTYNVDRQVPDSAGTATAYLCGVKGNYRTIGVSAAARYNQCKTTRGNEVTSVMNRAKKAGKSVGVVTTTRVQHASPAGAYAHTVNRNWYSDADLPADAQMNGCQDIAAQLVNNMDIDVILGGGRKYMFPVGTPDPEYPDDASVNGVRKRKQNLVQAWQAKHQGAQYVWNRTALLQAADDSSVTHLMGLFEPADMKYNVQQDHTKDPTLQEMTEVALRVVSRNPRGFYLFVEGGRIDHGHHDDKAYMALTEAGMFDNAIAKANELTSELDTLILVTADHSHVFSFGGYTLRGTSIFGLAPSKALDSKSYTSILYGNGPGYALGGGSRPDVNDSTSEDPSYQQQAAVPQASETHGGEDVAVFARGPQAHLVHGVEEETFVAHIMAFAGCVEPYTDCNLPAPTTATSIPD

For CC1=NN(c2ccccc2)C(=O)/C1=C\c1ccccc1C(F)(F)F, the IC50 [1] was 27 µM, the Activity [2] was “inactive” and the inhibition [3] was “inactive”. For the same compound, the inhibition [4] was 30%, the Activity [5] was “Tde” and the inhibition [6] was “inactive”. For the same compound, the inhibition [7] was 23%, the inhibition [8] was “inactive” and the inhibition [9] was “Active”. The Activity [10] was “inactive”, the inhibition [11] was “Active” and the inhibition [12] was “inactive”. For the same compound, the inhibition [13] was “inactive”, the Activity [14] was “Active” and the inhibition [15] was “inactive”.
With COc1ccc(/C=C2\SC(=S)N(c3ccccc3)C2=O)cc1Br the inhibition [16] was “inactive” and the inhibition [17] was “inactive”.
With Cc1nn(-c2ccccc2)c(O)c1Cc1ccccc1C(F)(F)F the inhibition [16] was “inactive”.
